Beta cell apopt: inhibitors of cytokine-induced beta cell apoptosis, primary screen, luminescence | 0.8% of 300,000 active | AID 435005, 2010 | protection from apoptosis, % (concentration not given with the values) | INS-1E cytokine-induced death, ATP luminescence, 48 h; percent of positive-control rescue, neutral wells zero;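 active = Every replicate reaches about 75%, or at least half do and their mean reaches it too, limit read from the data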;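 note: 0% = cytokine-treated negative control wells and 100% = positive control rescue; higher means more ATP so stronger rescue from cytokine killing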
T cruzi inh: inhibitors of intracellular T. cruzi growth, primary screen, luminescence, NIH3T3 host cells. T. cruzi beta-gal in NIH3T3, 90 h. inhibition, % (concentration not given with the values). 1.4% of 300,000 active. AID 1885, 2009;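 active = mean inhibition across valid replicates above about 55%, limit read from the data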;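 note: signal also drops with host cell toxicity which is not excluded here; 0% = plate median of DMSO wells and 100% = zero luminescence signal; higher percent means less beta-gal luminescence so fewer parasites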
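System: mouse NIH/3T3 fibroblasts infected with β-gal-expressing T. cruzi Tulahuen C4 / Input: NIH/3T3 cells, 5,000 per well / Buffer or medium: Low-serum DMEM with 2% FBS / Probe or stimulus: 5000 reporter trypomastigotes per well / Schedule: ≥90 h infection period, 3 h prior cell attachment / Measured by: GalScreen luminescence, 60 min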
A1 inh: caspase 3/7 activation in MEF A1-2A-BIM cells, primary screen, A1 inhibitor project, cell-based, luminescence, HTS; 0.066% of 330,000 active; Caspase-Glo 3/7 luminescence, 3 h; percent of clofoctol response, vehicle zero; AID 2462, 2010; caspase activation, % (test concentration not listed);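 active = over half of replicate activation scores above 10%, or exactly half above 10 with the replicate mean above 10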
HIF activator: HIF pathway transcriptional activators, primary screen, cell-based, U2OS HRE-luciferase, luminescence; 0.32% of 300,000 active; activation, % at 7.5 µM (by protocol); AID 1910, 2009; U2OS HRE-luciferase reporter; normalized: DMSO 0%, desferrioxamine 100%;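 active = mean activation of at least 10% of the iron chelator positive control signal, with at least half of replicates also reaching 10%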
KLF5 inhibitor: KLF5 expression inhibitors, primary screen, DLD-1 cells, luminescence; inhibition, % at 5 µM; AID 1700, 2009; DLD-1 KLF5 promoter-luciferase reporter; 0.23% of 290,000 active;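 active = inhibition above a per-plate limit of that plate's mean compound inhibition plus 3 SD, cut at about 60% in these data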;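 note: 0% = DMSO wells and 100% = LY294002 at 200 µM; higher means less KLF5 promoter-driven luciferase light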
Starred values were filed as active, the others as inactive; ? = inconclusive; nt = no result given. This is a sample that favours compounds with a hit; in the whole collection about 2.3% have one here.

SMILES	Beta cell apopt	T cruzi inh	A1 inh	HIF activator	KLF5 inhibitor
O=C(CCc1ccccc1)NNC(=O)COc1ccc([N+](=O)[O-])cc1	1	-4	-1	0	-25
Cc1cc(C)n(-c2ccc(NC(=O)C3CCCCN3C(=O)c3cc(C)oc3C)cc2)n1 (stereo unspecified)	-8	-3	0	0	-9
CCN(CC)S(=O)(=O)c1ccc2oc(C(=O)N3CCc4ccccc4C3)c(C)c2c1	3	1	0	0	-7
COc1ccc2c(c1)CCc1sc(NC(=O)c3ccco3)nc1-2	2	-6	1	3	-121
Cc1cccc(NS(=O)(=O)c2cc(NC(=O)CC(=O)c3ccc([N+](=O)[O-])cc3)ccc2C)c1	nt	45	nt	0	-27
CCOC(=O)c1nn2c(C(F)(F)F)cc(-c3ccc(OC)cc3)nc2c1Br	0	8	0	0	-29
Cc1nn(Cc2c(F)c(F)c(F)c(F)c2F)c(C)c1NC(=O)c1ccc(COc2ccc(Cl)cc2Cl)o1	21	67*	0	0	-7
O=C(Nc1ccccc1)c1ccc(CN2CCc3ccccc3C2)cc1	-1	10	-1	0	-19
COc1ccc(C(=S)N2CCN(S(=O)(=O)c3ccccc3)CC2)cc1	-7	1	0	0	16
COc1ccc(NC(=O)CCS(=O)(=O)c2ccc3c(c2)CCN3C(C)=O)cc1	-6	-29	1	10*	-4
Cc1ccc(N2CCN(S(=O)(=O)c3c(C)nc4scc(C)n4c3=O)CC2)c(C)c1	2	5	2	-1	-10
O=C(CN1c2ccccc2S(=O)(=O)c2ccccc21)Nc1ccccc1F	-1	-2	0	0	-8
CCOC(=O)c1c2c(n(C)c1COC)C(=O)C(=O)c1ccc(Br)cc1-2	105*	-14	1	0	-15
CC(C)n1c(=O)n(CC(=O)NCC2CCCO2)c(=O)c2c3c(sc21)COC(C)(C)C3 (stereo unspecified)	-1	-3	1	0	-18
COc1ccc(CCn2c(=N)c(C(=O)NCC3CCCO3)cc3c(=O)n4cccc(C)c4nc32)cc1 (stereo unspecified)	33	58*	0	1	-19
Cc1c(NC(=O)c2ccc([N+](=O)[O-])o2)cccc1-c1nc2ncccc2o1	6	39	0	-5	14
CCOc1cc(N2CCOCC2)c(OCC)cc1NC(=O)CN1CCC(Cc2ccccc2)CC1	-4	62*	0	0	-1
COc1ccc(NC(=S)NC(NC(=O)c2ccccc2Cl)C(Cl)(Cl)Cl)c([N+](=O)[O-])c1 (stereo unspecified)	9	12	1	0	-26
Cc1ccc(C(C(=O)NC2CCCCC2)N(C(=O)Cc2c[nH]c3ccccc23)c2ccccc2)o1 (stereo unspecified)	8	56*	-1	0	17
Cc1cccc(Nc2c([N+](=O)[O-])cc(C(=O)N3CC(=O)Nc4ccccc43)cc2[N+](=O)[O-])c1	4	84*	1	-1	13
O=C(CSc1cccc2cccnc12)Nc1ccc(S(=O)(=O)N2CCOCC2)cc1	35	63*	-1	-1	-37
CCN(CC)CC(=O)Nc1ccc(-c2nc3cc(NC(=O)CN(CC)CC)ccc3o2)cc1	6	38	0	3	-25
COc1ccccc1NC(=O)c1ccc(S(=O)(=O)N2CCCC(C)C2)cc1 (stereo unspecified)	1	-6	-1	0	5
CCCn1c(=O)c(C(=O)OCC)c(O)c2cc(Br)ccc21	-1	-26	-1	0	-17
COc1ccc(/C=N/NC(=O)c2c(C)nc3ccc(Br)cn23)cc1OC	7	-4	0	0	15
SMILES	Beta cell apopt	T cruzi inh	A1 inh	HIF activator	KLF5 inhibitor
COc1ccc2c(-c3cc4ccc(OCc5ccc(F)cc5)cc4oc3=O)cc(=O)oc2c1	0	-8	9.6*	-1	-16
CC(C)c1ccc(C2C3=C(COC3=O)Nc3cc4c(cc32)OCO4)cc1 (stereo unspecified)	33	45	1	-1	72*
Cc1nnn(-c2nonc2N)c1C(=O)N/N=C/c1ccccc1O	85*	-4	0	3	-20
COc1ccc(-c2csc(NC(=O)c3ccc(OCC(=O)N4CCOCC4)c(OC)c3)n2)cc1	67	44	0	0	0
COc1ccc(C(=O)N2CCc3ccc(NC(=O)c4ccccn4)cc3C2)cc1F	nt	4	nt	3	-58
COC(=O)C1=C(C)N(Cc2ccccc2)C(=NCc2cccc(Cl)c2)N[C@H]1c1cccc(F)c1	98*	nt	0	nt	nt
CN(Cc1ccccc1)S(=O)(=O)c1ccc(Cl)c(C(=O)NCCCN2CCOCC2)c1	-4	17	1	0	nt
Cc1csc(NC(=O)c2cc3c(s2)CCCC3)n1	14	19	-8	-1	-43
CCOC(=O)CN1C2=NCCCN2c2ccccc21	-1	-16	3	0	-28
CC1CCCCN1C(=O)C(=O)c1cn(CC(=O)N2CCCCCC2)c2ccccc12 (stereo unspecified)	4	64*	0	0	-25
COc1cccc2c1oc1c(SCc3nc4ccccc4[nH]3)nc(C)nc12	-1	nt	-2	nt	nt
CN(C)CCCN(C(=O)c1ccc(Cl)s1)c1nc2cc3c(cc2s1)OCO3	3	?	2	0	-31
COc1cc(NC(=O)COc2cc(O)c3c(c2)OC(C)(C)CC3=O)cc(OC)c1OC	110*	1	-1	1	27
Cc1ccc(NS(=O)(=O)c2ccc(C(=O)N3CCN(S(=O)(=O)c4ccccc4)CC3)cc2)cc1	36	1	0	-1	nt
CCOC(=O)c1c(NC(=O)CN2CCCCC2)sc2c1CCN(C(=O)OCC)C2	10	60*	0	0	-41
COc1ccc(Nc2nc(-c3ccccc3)nc3ccccc23)cc1	nt	42	0	1	-28
O=C(Cn1ncc2c3ccccc3n(Cc3ccccc3F)c2c1=O)NCCN1CCOCC1	0	7	1	32*	-18
COc1cc(SC#N)ccc1N=Cc1c(C)[nH]n(-c2ccc(C)c(C)c2)c1=O	79*	28	2	1	-6
Cc1cccc(C(=O)OC(C)CN2C(C)CCCC2C)c1 (stereo unspecified)	-6	22	1	-13	-52
Oc1cccc(/C=N/c2c(-c3ccco3)nc3ccccn23)c1	-2	6	-6	18*	-16
COc1ccc(NS(=O)(=O)c2cc(C(=O)N3CCN(C/C=C/c4ccccc4)CC3)ccc2C)cc1	13	44	0	0	nt
CCN(C(=O)c1cccs1)c1nc(-c2ccc(OC)cc2)cs1	-7	30	0	2	-20
Cc1cc(C)nc(N/N=C2/CCCC/C2=C\c2ccccc2)n1	78*	70*	0	1	-25
CCN1CCN(c2ccc(NC(=O)c3ccc([N+](=O)[O-])o3)cc2Cl)CC1	nt	91*	nt	4	1
CC1CCC2(CC1)NC(=O)N(CC(=O)c1ccc(Cl)s1)C2=O (stereo unspecified)	-2	4	2	0	-44

High-throughput results (PubChem)
